Molecules are shown by their SMILES. Unmarked numbers belong to inactive results. Inconclusive results are not listed. Calls of active or inactive are those of the source.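 The calls were made as follows, unless noted: active = RAM network inhibition above 8.4% in each of two replicates, 3 SD over the compound average; inconclusive = above 8.4% inhibition in only one replicate; inactive = 8.4% inhibition or less in each replicate.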

Experiment [1] in a line: S. cerevisiae growth inhibition in permissive medium (OD615), pilot counter-assay for S. cerevisiae lifespan shortening project, permissive growth control (AID 705;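 active = growth inhibition above 25% in both replicates, a cutoff set 3 SD above the mean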). Particulars: OD615, 24 h, at 10 µM, active compounds read high. The procedure, abridged:
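Test system: Saccharomyces cerevisiae strain carrying genetically modified DeaD replicative-lifespan system; buffer or medium: SC raffinose/galactose permissive medium; dosing: one dose 10 µM, DMSO 0.25% final; times: 24 h exposure, 30 °C; measured by: OD at 615 nm; read-out basis: growth inhibition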

The nature of experiment [2]: S. cerevisiae growth inhibition in restrictive medium, OD615, pilot screen, restrictive growth control, yeast lifespan reduction project (AID 706;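 active = growth inhibition above a set limit, 3 SD over mean compound inhibition, in both replicates, cut at about 43% in these data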;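 also: modified DeaD lifespan yeast strain shifted to restrictive glucose medium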). The conditions noted are these: OD615, 48 h, at 10 µM, active compounds read high. An outline of the steps:
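material = engineered S. cerevisiae DeaD strain | buffer or medium = glucose-based CSMM-D restrictive medium | dosing = one concentration, 10 µM final, 0.25% DMSO | schedule = 4 h pre-growth plus 48 h compound exposure, 30 °C | detection = OD615 absorbance reading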

A short description of experiment [3]: doxorubicin toxicity protection in MRP-1 cells – H69AR cells, CellTiter-Glo, duplicate, MRP-1 activator project, pilot screen (AID 807;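 active = viability increase at or above a cutoff of the median across tested compounds plus 3 SD, cut at about 8.5% in these data, passing the limit was not always enough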;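 also: compound pretreatment 18-22 h then 72 h combined with doxorubicin; 0% = doxorubicin alone and 100% = vehicle without doxorubicin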). Particulars: H69AR viability with doxorubicin, CellTiter-Glo luminescence; at 10 µM; active compounds read high.
Experiment [4] in a line: viability of HCT116 without oncogenic beta-catenin – human colon tumor cells, pilot screen (AID 823;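 active = cell viability at or below a set limit in both duplicate runs, the limit being the all-compound median minus 4 SD, cut at about 23% in these data, passing the limit was not always enough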;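 also: 0% = wells killed by 20 µM Hyamine and 100% = untreated DMSO cell wells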). Particulars: HCT116 beta-catenin knockout viability, CellTiter-Glo, 60 h; at 10 µM; active compounds read low.
A short description of experiment [5]: viability of PTEN-null HCT116 cells – cell-based, HCT116 clonal line, CellTiter-Glo, pilot screen (AID 824;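 active = viability at or below 27.92% in each of two runs, the all-compound median minus 4 SD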;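 also: 0% = 20 µM Hyamine control and 100% = vehicle cell control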). The conditions noted are these: HCT116 PTEN-deleted viability, 60 h, at 10 µM, active compounds read low.
The nature of experiment [6]: RAM pathway blockade in budding yeast – dse1pr::URA3 reporter, 5-FOA selection, pilot screen (AID 869;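 active = inhibition over a set limit, the all-compound mean plus 3 SD, in both replicate runs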;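 also: 0% = DMSO wells with no growth and 100% = 10 µM 1-NA-PP1 with full growth; RAM network block rescues cells from 5-FOA so hits raise OD615 growth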). The conditions noted are these: S. cerevisiae dse1pr::URA3 5-FOA growth, OD615, 2 d; at 10 µM; active compounds read high; strain carries analog-sensitive mutant Cbk1 kinase.
Experiment [7] in a line: RAM signaling pathway blockade in yeast – S. cerevisiae, Pdr1DBD-CYC8 efflux-inhibited sensitized strain, primary screen (AID 1298).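 Also: 0% = DMSO untreated cells without growth and 100% = 10 µM 1-NA-PP1 full growth; higher means more yeast growth rescued from 5-FOA killing.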 Particulars: S. cerevisiae cbk1-as DSE1-URA3 strain, 5-FOA growth OD615, 2 d; at 50 µM; active compounds read high.

Take `O=C(O)c1c2c(nc3ccc(S(=O)(=O)N4CCC(C(=O)N5CCCCC5)CC4)cc13)CCCC2`: the results for the growth inhibition in experiment [1] and in experiment [2] were -3.06% and -3.51%, respectively. Further, the viability increase in experiment [3] is 0.51%. Moreover, the figures for the viability in experiment [4] and in experiment [5] were 97.3% and 92.8%, respectively. Also, the inhibition in experiment [6] is 0.79%. Besides, the RAM network inhibition in experiment [7] was 1.98%.
Take `CCS(=O)(=O)N1CCN(Cc2nc3ccccc3c(=O)[nH]2)CC1`: the figures for the growth inhibition in experiment [1] and in experiment [2] were -12.6% and -14.4%, respectively. For the same molecule, the viability increase in experiment [3] was 0.44%. For the same molecule, the values for the viability in experiment [4] and in experiment [5] were 97.5% and 91.8%, respectively. Also, the inhibition in experiment [6] was 1.33%. In experiment [7], the RAM network inhibition was 6.05%.
Consider `Cc1cc(-c2ccccc2)n2ncc(C#N)c2n1`, for which the growth inhibition in experiment [1] was -0.51%; in experiment [2], 2.26%. Further, the viability increase in experiment [3] was -1.18%. Moreover, the viability in experiment [4] was 103%; in experiment [5], 98.8%. In experiment [6], the inhibition was 1.17%. In addition, the RAM network inhibition in experiment [7] was 2.36%.
Take `Cc1cc(C)nc(NS(=O)(=O)c2ccc(NC(=O)CCCN3C(=O)c4ccccc4C3=O)cc2)n1`: the growth inhibition is -7.67% in experiment [1] and -0.225% in experiment [2]. Further, in experiment [3], the viability increase is -1%. In addition, the figures for the viability in experiment [4] and in experiment [5] were 99.6% and 100%, respectively. The inhibition in experiment [6] was 0.735%. For the same molecule, in experiment [7], the RAM network inhibition was 3.72%.
For `CC(=O)Nc1ccc(OC/C=C(\C)Cl)cc1`, the results for the growth inhibition in experiment [1] and in experiment [2] were -16.6% and -7.54%, respectively. In experiment [3], the viability increase is -1.2%. Moreover, the viability in experiment [4] and in experiment [5] was 101% in each case. The inhibition in experiment [6] was 0.895%. In experiment [7], the RAM network inhibition was 2.95%.
For `Cc1ccccc1C(=O)OCn1nnc2ccccc2c1=O`, the figures for the growth inhibition in experiment [1] and in experiment [2] were -1.86% and -19.1%, respectively. In addition, in experiment [3], the viability increase is -2.87%. Moreover, the viability is 88.9% in experiment [4] and 93.2% in experiment [5]. Further, the inhibition in experiment [6] was 1.44%. In addition, the RAM network inhibition in experiment [7] was 2.2%.
Take `CS(=O)(=O)Nc1cccc2cccnc12`: the growth inhibition is 5.63% in experiment [1] and -1.19% in experiment [2]. Moreover, in experiment [3], the viability increase is -4.19%. The viability in experiment [4] is 50.4%; in experiment [5] it was 56.7%. In experiment [6], the inhibition was 2.3%. For the same molecule, in experiment [7], the RAM network inhibition was 0.27%.
Consider `Cc1c2cn[nH]c(=O)c2c(C)n1Cc1ccc(F)cc1`, for which the growth inhibition in experiment [1] was -17.7%; in experiment [2], -15%. The viability increase in experiment [3] was -3.21%. The viability in experiment [4] was 90.7%; in experiment [5], 98.5%. For the same molecule, the inhibition in experiment [6] was 1.83%. Also, the RAM network inhibition in experiment [7] is 5.11%.
For `CCCC1(C(=O)O)NC(c2cccc(OC)c2O)C2C(=O)N(c3ccccc3)C(=O)C21` (stereo not drawn), the results for the growth inhibition in experiment [1] and in experiment [2] were -0.085% and -4.29%, respectively. The viability increase in experiment [3] is -0.36%. For the same molecule, the viability was 96.4% in experiment [4] and 97.4% in experiment [5]. Moreover, the inhibition in experiment [6] was 0.49%. In experiment [7], the RAM network inhibition is -0.78%.
Consider `CCCCNc1ncnc2c1cnn2-c1ccc(C)cc1C`, for which the growth inhibition was 6.55% in experiment [1] and 9.48% in experiment [2]. For the same molecule, in experiment [3], the viability increase is -3.72%. For the same molecule, the viability in experiment [4] was 92.8%; in experiment [5], 89.2%. The inhibition in experiment [6] was -0.12%. In experiment [7], the RAM network inhibition is 0.27%.
On to `O=C(NCC1CCCO1)c1ccc2nc(N3CCCCC3)sc2c1` (stereo not drawn), for which the growth inhibition in experiment [1] is -2.59%; in experiment [2] it was -4.53%. Further, the viability increase in experiment [3] is -0.46%. Moreover, the viability in experiment [4] is 102%; in experiment [5], 96.8%. Moreover, the inhibition in experiment [6] was 2.37%. Further, the RAM network inhibition in experiment [7] is 1.03%.
Take `COc1ccc(CNC(=O)CN(c2cc(C)cc(C)c2)S(=O)(=O)c2c(C)noc2C)cc1`: the values for the growth inhibition in experiment [1] and in experiment [2] were -24.7% and -27.1%, respectively. Besides, in experiment [3], the viability increase was -4.08%. Further, the figures for the viability in experiment [4] and in experiment [5] were 97.1% and 89.2%, respectively. The inhibition in experiment [6] was 1.92%. Moreover, the RAM network inhibition in experiment [7] was 3.21%.
Regarding `CCCCOC(=O)c1ccc(NC(=O)CSCc2n[nH]c(=O)[nH]2)cc1`, the growth inhibition in experiment [1] is -1.44%; in experiment [2], -3.24%. For the same molecule, the viability increase in experiment [3] is 0.11%. Besides, the viability was 98.3% in experiment [4] and 102% in experiment [5]. Moreover, the inhibition in experiment [6] was 0.475%. Moreover, in experiment [7], the RAM network inhibition was 1.48%.
With `COc1ccc(NC(=O)Nc2cccc3cccnc23)cc1`, the growth inhibition was -3.3% in experiment [1] and -0.385% in experiment [2]. For the same molecule, the viability increase in experiment [3] was -4.59%. In addition, the values for the viability in experiment [4] and in experiment [5] were 88.5% and 78%, respectively. Moreover, the inhibition in experiment [6] is -0.39%. Moreover, the RAM network inhibition in experiment [7] was 0.21%.
For `CC1Cc2ccccc2N1C(=O)CSC1=NCCS1` (stereo not drawn), the growth inhibition in experiment [1] is 7.58%; in experiment [2], 50.5% (active). The viability increase in experiment [3] was -6.91%. In addition, the figures for the viability in experiment [4] and in experiment [5] were 92.6% and 95.2%, respectively. The inhibition in experiment [6] was 2.67%. Besides, in experiment [7], the RAM network inhibition is 6.64%.
For the molecule `C=CCn1c(SCCCC)nc(O)cc1=O`, the growth inhibition in experiment [1] was 1.55%; in experiment [2], 8.79%. Further, in experiment [3], the viability increase is -0.11%. Besides, the viability in experiment [4] is 105%; in experiment [5], 102%. The inhibition in experiment [6] was 0.02%. Also, in experiment [7], the RAM network inhibition was -0.21%.
Regarding `CCCc1cc(C(=O)Nc2cccc(C(C)=O)c2)no1`, the growth inhibition in experiment [1] was -4.86%; in experiment [2] it was 1.98%. The viability increase in experiment [3] was 0.44%. In addition, the viability is 104% in experiment [4] and 92.3% in experiment [5]. In experiment [6], the inhibition is 1.75%. Moreover, in experiment [7], the RAM network inhibition is 2.91%.
In the case of `O=C(c1c(Cl)nc2sccn12)N1CCCc2ccccc21`, the growth inhibition was -2.11% in experiment [1] and -6.31% in experiment [2]. Besides, the viability increase in experiment [3] was -0.71%. The viability in experiment [4] was 100%; in experiment [5], 98.2%. The inhibition in experiment [6] is 2.37%. The RAM network inhibition in experiment [7] is 1.4%.
Take `COc1ccc(CNC(=O)CS(=O)Cc2nc(-c3ccccc3C)oc2C)cc1` (stereo not drawn): the growth inhibition was -3.65% in experiment [1] and 10.4% in experiment [2]. Moreover, in experiment [3], the viability increase is -0.34%. Besides, the viability is 96.7% in experiment [4] and 101% in experiment [5]. In addition, the inhibition in experiment [6] was 0.275%. Besides, the RAM network inhibition in experiment [7] was 1.98%.
As to `CC1=NC2(CCCc3c2no[n+]3[O-])N(O)C1(C)C` (stereo not drawn), the growth inhibition in experiment [1] is 6.66%; in experiment [2] it was 3.75%. Besides, the viability increase in experiment [3] is -1.89%. Also, the values for the viability in experiment [4] and in experiment [5] were 101% and 98.7%, respectively. Besides, the inhibition in experiment [6] was 1.36%. Further, the RAM network inhibition in experiment [7] was 1.51%.
With `COc1ccc(NC(=O)C2CCN(S(=O)(=O)c3ccc(C)cc3)CC2)cc1OC`, the figures for the growth inhibition in experiment [1] and in experiment [2] were 4.97% and 1.39%, respectively. Moreover, in experiment [3], the viability increase is -3.08%. For the same molecule, the values for the viability in experiment [4] and in experiment [5] were 97.1% and 101%, respectively. The inhibition in experiment [6] is 2.25%. The RAM network inhibition in experiment [7] was 4.75%.
Regarding `COc1ccc(C2CC(c3ccccc3C)n3nc(N)nc3N2)cc1` (stereo not drawn), the growth inhibition in experiment [1] is 1.94%; in experiment [2], 17.8%. In addition, in experiment [3], the viability increase is 0.56%. Besides, the results for the viability in experiment [4] and in experiment [5] were 96.1% and 87.6%, respectively. Besides, in experiment [6], the inhibition was 2.3%. The RAM network inhibition in experiment [7] is 1.89%.
For the molecule `O=C(Nc1nc(-c2ccccn2)cs1)c1ccc(Cl)s1`, the growth inhibition in experiment [1] is 94.1% (active); in experiment [2] it was 96.8% (active). Besides, the viability increase in experiment [3] was -8.93%. The viability is 10.6% (active) in experiment [4] and 22.1% (active) in experiment [5]. Also, the inhibition in experiment [6] was -1.18%. The RAM network inhibition in experiment [7] was -2.58%.
On to `Cn1c(Cn2c(=O)sc3ccccc32)nnc1SCC(=O)N1CCc2ccccc21`, for which the values for the growth inhibition in experiment [1] and in experiment [2] were -8.97% and -4.5%, respectively. In addition, in experiment [3], the viability increase was -1.09%. The viability in experiment [4] is 86.1%; in experiment [5], 92.6%. In experiment [6], the inhibition is 2.98%. Besides, the RAM network inhibition in experiment [7] was 2.79%.
